Screens deposited in PubChem BioAssay by several laboratories.
Shown are actives, neighbours in structure and some others; about 3.4% of the full set was active somewhere.
p97 ATPase inh – blocks human p97 ATPase activity; recombinant p97 ATPase, Kinase-Glo ATP luminescence, 3 h; inhibition, % at 8 µM; 220,000 tested, 0.42% active; in the data active = inhibition above about 15%;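 also: 0% = DMSO vehicle and 100% = wells lacking enzyme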
Redox H2O2 prof – compounds producing H2O2 with reducing agent – biochemical, NIH compound library profiling, artefact control for MLSCN library redox annotation, primary screen; DTT-dependent redox cycling H2O2, phenol red/HRP absorbance; 100% = 100 µM peroxide control, 0% = buffer; 200,000 tested, 0.03% active; activation, % at 10 µM; AID 878;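 active = activation of at least 50% relative to the plate's high and low controls in the primary single-dose screen; inactive = activation below 50%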;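 also: compound incubated with DTT at 0.8 mM final as the reducing agent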
PKD1 inh – inhibitors of human PKD1 kinase | AID 797 | 200,000 tested, 0.056% active | Q15139 | inhibition, % (no concentration beside the values) | PKD1 kinase fluorescence polarization assay; in the data active = inhibition above about 50%
MDM2 E3 inh – Mdm2 E3 ligase (human) inhibition; signal enhancement, % at 5 µM; 210,000 tested, 0.11% active; Q00987; AID 1230; cell-based MDM2 ubiquitination luciferase reporter, 2 h; 0 = plate control, 100 = twice control, blank-subtracted;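 active = signal enhancement of 30% or more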;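 also: luminescence tracks abundance of the self-degrading MDM2-luciferase fusion protein; higher signal means inhibition of MDM2 E3 ligase activity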
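Timing – 2 h compound exposure at 37 °C · Assay system – mammalian cells stably expressing self-ubiquitinating, self-degrading MDM2 E3–luciferase fusion · Amount – 2000 cells seeded into each well · Measure – % luminescence enhancement versus blank-corrected plate control mean · Measured by – SteadyLite luminescence, 15 min reagent step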
Cl transport mod – modulates chloride dependent transport by human KCC2. B-score of Tl+ flux slope (higher = more flux/activation; lower = inhibition) at 10 µM. KCC2 cells, thallium flux FluoZin-2 fluorescence. AID 1456. 190,000 tested, 2.2% active;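 active = thallium flux slope and its plate-corrected score both differing from the plate sample mean at a set confidence after two filtering rounds, in either direction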;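 also: slope of fluorescence scaled to starting intensity during 10 to 20 s after thallium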
ROMK mod – modulates human ROMK potassium channel activity. P48048. Tet-inducible ROMK, thallium flux fluorescence; actives lie on both sides. B-score at 10 µM. 130,000 tested, 2% active;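 active = signal ratio slope over the read window, or its plate-corrected B-score, at least 3 SD from the plate mean, either direction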;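 also: B-score of the F/F0 ratio slope over 7 to 12 s after thallium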
KCC2 secondary – confirmation of human KCC2 transport modulators | shares compounds with Cl transport mod | 3,700 tested, 15% active | normalised thallium flux (F/F0 slope) at 10 µM | HEK293-KCC2, thallium flux, FluoZin2 fluorescence; active compounds read high;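 active = thallium flux slope above the same plate's solvent-only control mean plus 3 SD; inconclusive = the two replicate wells disagree; inactive = no significant difference from solvent-only control wells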
KCC2 bumet counter – bumetanide-insensitive thallium flux in KCC2 cells with ouabain, counter-screen; shares compounds with Cl transport mod; HEK293-KCC2 + bumetanide/ouabain, thallium flux FluoZin2; active compounds read high; normalized thallium flux at 10 µM; 3,700 tested, 49% active; AID 1714;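 active = thallium entry rate above the same plate's blocked-transporter control wells by more than 3 SD; inconclusive = the two repeat wells disagree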;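 also: raw slope of fluorescence over initial fluorescence between 10 and 20 s after thallium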
KCC2 secondary2 – KCC2 (human) modulation, second secondary assay; normalized thallium flux at 10 µM; 3,700 tested, 23% active; HEK293-KCC2, thallium flux FluoZin2 fluorescence; actives lie on both sides; F/F0 rise rate, 10–20 s post-thallium; shares compounds with Cl transport mod;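 active = thallium flux slope more than 3 SD above or below the plate's solvent-only control mean, mostly below; inconclusive = the two repeat wells disagreed; inactive = no significant shift from solvent-only controls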;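 also: raw slope with 0.1% DMSO as baseline and bumetanide as block control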
HEK293 Tl flux – acts in parental HEK cells, KCC2 counter-screen. 3,700 tested, 46% active. AID 1716. thallium flux rate (normalised fluorescence) at 10 µM. shares compounds with Cl transport mod. HEK293 parental cells, thallium flux FluoZin2, ouabain; baseline-ratio fluorescence slope, 10–20 s after thallium;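 active = thallium flux rate significantly above the same plate's solvent-only control wells, beyond their mean plus 3 SD; inconclusive = the two replicate wells gave conflicting results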
KCC2 retest ouab – KCC2 (human) modulation, ouabain retest; shares compounds with Cl transport mod; HEK293-KCC2, thallium flux FluoZin2 fluorescence; bidirectional: low = inhibitor, high = activator; raw Tl+ flux slope (below DMSO = inhibition, above = activation) at 10 µM; 3,700 tested, 48% active;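 active = thallium flux slope beyond 3 SD from same-plate DMSO control mean in most replicates, usually higher, sometimes lower; inconclusive = repeat tests gave conflicting results; inactive = no significant difference from controls in most replicates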;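 also: slope of initial-normalized fluorescence between seconds 10 and 20 after thallium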
HEK counter2 – acts in parental HEK cells, second KCC2 counter-screen | AID 1718 | thallium flux slope at 10 µM | shares compounds with Cl transport mod | HEK293 parental, thallium flux FluoZin-2 fluorescence slope | 3,700 tested, 33% active;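 active = thallium flux slope above the same plate's solvent-control mean plus 3 SD in both duplicate wells; inconclusive = duplicate wells that disagreed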;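 also: run without ouabain in cells lacking the KCC2 cotransporter; slope of fluorescence scaled to its starting value between 10 and 20 s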
An asterisk follows results filed as active; ? = inconclusive; . = no result shown.

SMILES	p97 ATPase inh	Redox H2O2 prof	PKD1 inh	MDM2 E3 inh	Cl transport mod	ROMK mod	KCC2 secondary	KCC2 bumet counter	KCC2 secondary2	HEK293 Tl flux	KCC2 retest ouab	HEK counter2
Cc1ccc(NC(=S)N=Nc2c(O)n(C)c3ccc(S(=O)(=O)N4CCOCC4)cc23)cc1C	-1	1	-22	-7	7.4*	1.1	0.011	0.013*	0.034	0.032*	?	0.018*
CCN(CC)Cc1c(C(=O)N2CCc3ccccc3C2)nc2ccc(Cl)cn12	1	-1	3	-2	-0.25	0.82	.	.	.	.	.	.
COc1ccc(CNc2ccc(C)c(C)c2)cc1	4	0	1	-1	0.55	-0.63	.	.	.	.	.	.
CCN(CC)CCCn1c(=S)[nH]c2ncccc2c1=O	4	0	0	0	1.2	-0.52	.	.	.	.	.	.
O=C(NCc1ccccc1)C1C2C=CC3(CN(Cc4cccnc4)C(=O)C13)O2 (centres undefined)	6	0	-6	0	1	.	.	.	.	.	.	.
N#C/C(=C\c1ccc(O)cc1)C(=O)N1CCCC1	5	.	.	-11	0.83	.	.	.	.	.	.	.
COCCCn1c(=S)[nH]c2sc3c(c2c1=O)CCCS3	-4	-2	0	-29	53*	0.86	0.033*	0.093*	0.049*	0.068*	0.077*	0.029*
O=C(N/N=C/c1ccc(-c2cccc([N+](=O)[O-])c2)o1)c1ccc([N+](=O)[O-])cc1	0	-1	-7	-13	1.9	-0.49	.	.	.	.	.	.
CCOCCCNC(=O)C1CCC(CNS(=O)(=O)c2ccc(OC)cc2)CC1 (centres undefined)	2	-2	4	-17	2	0.055	.	.	.	.	.	.
COc1ccc(-n2c(C)cc(C(=O)CSc3nnc(-c4ccoc4C)n3C)c2C)cc1	-5	-3	-1	-15	.	-1.1	0.0072	0.0064	0.033	?	0.02	0.01
NC(=O)CCCc1nc(-c2ccccc2Cl)no1	2	3	-4	1	0.64	.	.	.	.	.	.	.
COc1ccc(/C=C/C(=O)NC(=S)NNC(=O)Cc2cccs2)cc1	2	-1	-8	-7	1.8	-0.51	.	.	.	.	.	.
Cc1ccc(C)c2[nH]c(=O)c(CN(Cc3cccs3)C(=S)NCc3ccco3)cc12	3	0	3	-7	0.054	0.085	.	.	.	.	.	.
